Measurements as given in ChEMBL document CHEMBL1641445, “Synthesis, antiprotozoal, antimicrobial, β-hematin inhibition, cytotoxicity and methemoglobin (MetHb) formation activities of bis(8-aminoquinolines)” (Bioorg Med Chem, 2011).
pIC50: −log10 of the molar value. Activity calls are given as the source filed them. The calls are words filed in the database; no cut-off is given here.

Key:
[1] = Hematotoxicity against RBC assessed as formation of methemoglobin at 20 ug/ml relative to control; type: cell-based; details: erythrocyte
Outline: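 Metabolism-linked methemoglobin toxicity in vitro. Percent MetHb formation was determined at 20 µg/mL of compound relative to vehicle control.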

[2] = system: Plasmodium falciparum; test: Antimalarial activity against chloroquine-sensitive Plasmodium falciparum D6 by LDH assay; type: functional, organism-based
Outline: (§1)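 Antiplasmodial activity was measured in vitro against P. falciparum blood-stage cultures. Read-out was parasite lactate dehydrogenase (LDH) activity, with IC50 values expressed in µg/mL. The same protocol was used for the D6 and W2 strains.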

[3] = system: Plasmodium falciparum; test: Antimalarial activity against chloroquine-resistant Plasmodium falciparum W2 by LDH assay; type: functional, organism-based; details: Plasmodium falciparum, W2; read-out: IC50; outline: as §1
[4] = system: Vero; test: Cytotoxicity against african green monkey Vero cells up to 10 ug/ml by neutral red assay; type: cell-based; details: chlorocebus sabaeus
Outline: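 Vero (monkey kidney) cells were exposed up to a highest concentration of 10 µg/mL. Viability was read by neutral red uptake.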

[5] = Inhibition of beta-hematin formation; type: functional
[6] = system: Plasmodium berghei; test: Antimalarial activity against Plasmodium berghei infected in mouse assessed as negative parasitemia level at 10 mg/kg, po qd for 4 days measured up to 7 days; type: functional, organism-based; design: dose 10 mg/kg
Outline: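 Mice infected with P. berghei (sensitive strain), 6 per group, dosed orally at 10–100 mg/kg/day × 4. Suppression meant negative parasitemia in all treated animals up to D+7. Survivors were counted at D+60.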

[7] = system: Leishmania donovani; test: Antileishmanial activity against promastigotes of Leishmania donovani by alamar blue assay; type: functional, organism-based; details: for IC50: read-out: IC50
[8] = system: Plasmodium berghei; test: Antimalarial activity against Plasmodium berghei infected in mouse assessed as complete elimination of malaria parasites from animals at 25 mg/kg, po qd for 4 days measured up to 60 days; type: functional, organism-based; design: dose 25 mg/kg
Outline: (§2)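 Rodent P. berghei (sensitive strain) blood-schizontocidal model, 6 mice per group. Compounds were given orally once daily for 4 days at 10, 25, 50 or 100 mg/kg/day. Cure meant complete parasite elimination with survival to day D+60.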

[9] = system: Plasmodium berghei; test: Antimalarial activity against Plasmodium berghei infected in mouse assessed as complete elimination of malaria parasites from animals at 50 mg/kg, po qd for 4 days measured up to 60 days; type: functional, organism-based; design: dose 50 mg/kg; outline: as §2
[10] = system: Plasmodium berghei; test: Antimalarial activity against Plasmodium berghei infected in mouse assessed as complete elimination of malaria parasites from animals at 100 mg/kg, po qd for 4 days measured up to 60 days; type: functional, organism-based; design: dose 100 mg/kg; outline: as §2
[11] = system: Mycobacterium intracellulare; test: Antibacterial activity against Mycobacterium intracellular ATCC 23068 by CLSI method; type: functional, organism-based
[12] = system: Staphylococcus aureus; test: Antibacterial activity against methicillin-resistant Staphylococcus aureus ATCC 43300 at 20 ug/ml by CLSI method; type: functional, organism-based
Outline: (§3)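 Broth dilution method (NCCLS M7-A5). […] MIC is the lowest concentration allowing no detectable growth. MBC is the lowest concentration killing the organism. Highest test concentration was 20 µg/mL.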

[13] = system: Candida albicans; test: Antifungal activity against Candida albicans ATCC 90028 at 20 ug/ml; type: functional, organism-based
[14] = system: Cryptococcus neoformans; test: Antifungal activity against Cryptococcus neoformans ATCC 90113; type: functional, organism-based
[15] = system: Aspergillus fumigatus; test: Antifungal activity against Aspergillus fumigatus ATCC 90906 at 20 ug/ml; type: functional, organism-based
[16] = system: Nakaseomyces glabratus; test: Antifungal activity against Candida glabrata at 20 ug/ml; type: functional, organism-based
[17] = system: Pichia kudriavzevii; test: Antifungal activity against Candida krusei at 20 ug/ml; type: functional, organism-based
[18] = system: Staphylococcus aureus; test: Antibacterial activity against methicillin-resistant Staphylococcus aureus ATCC 43300 by CLSI method; type: functional, organism-based; outline: as §3
[19] = system: Mycobacterium intracellulare; test: Antibacterial activity against Mycobacterium intracellular ATCC 23068 at 20 ug/ml by CLSI method; type: functional, organism-based
[20] = system: Candida albicans; test: Antifungal activity against Candida albicans ATCC 90028; type: functional, organism-based
[21] = system: Staphylococcus aureus; test: Antibacterial activity against Staphylococcus aureus by CLSI method; type: functional, organism-based
[22] = Plasmodium falciparum, D6, read-out: IC50

SMILES	Methemoglobin formation [1] [%]	IC50 [3] [µg/mL]	Activity [4]	pIC50 [5]	Activity [6]	IC90 ([7]; Leishmania donovani) [µg/mL]	Activity [9]	Activity [10]	IC50 [11] [µg/mL]	MFC [13]	MIC [13]	IC50 [14] [µg/mL]	MFC [14] [µg/mL]	MIC [14] [µg/mL]	Activity [15]	Activity [16]	Activity [17]	IC50 [18] [µg/mL]	MIC [18] [µg/mL]	MBC [19]	further results
COc1cc(NC(C)CCCNCCNCCNCCCC(C)Nc2cc(OC)cc3cccnc23)c2ncccc2c1.Cl.Cl (stereo unspecified)	8.4	1.5	Non-toxic	3.74	Active	27	Active	Active	10	inactive	inactive	15	20	20	inactive	inactive	inactive	–	–	–	IC50 [2, 22]: 2.6 µg/mL; Activity [8]: Active; MBC [11]: 20 µg/mL; MIC [11]: 20 µg/mL; IC50 [12]: Not Active; MBC [12]: inactive; MIC [12]: inactive; IC50 [13]: Not Active
COc1cc(NC(C)CCCNC(=O)CC[C@H](N)C(=O)NCCCC(C)Nc2cc(OC)cc3cccnc23)c2ncccc2c1.Cl (stereo partly specified)	13.35	–	Non-toxic	4.07	Active	35	Active	Active	15	inactive	inactive	15	20	20	inactive	inactive	inactive	15	20	inactive	IC50 ([7]; Leishmania donovani): 16 µg/mL; Activity [8]: Active; MIC [11]: 20 µg/mL; MBC [12]: inactive; IC50 [13]: Not Active
COc1cc(NC(C)CCCNC(=O)C[C@H](N)C(=O)NCCCC(C)Nc2cc(OC)cc3cccnc23)c2ncccc2c1.Cl (stereo partly specified)	5.4	3.8	Non-toxic	3.73	–	30	–	–	20	inactive	inactive	7.5	10	10	inactive	inactive	inactive	15	20	inactive	IC50 [2, 22]: 4.76 µg/mL; MIC [19]: inactive; MBC [12]: inactive; IC50 [13]: Not Active
COc1cc(NC(C)CCCNC(=O)N[C@@H](CCCN)C(=O)NCCCC(C)Nc2cc(OC)cc3ccc(C(C)(C)C)nc23)c2nc(C(C)(C)C)ccc2c1.Cl (stereo partly specified)	0.2	–	Non-toxic	3.82	–	33	–	–	15	inactive	inactive	15	–	20	inactive	inactive	inactive	6.5	20	inactive	IC50 [2, 22]: 4 µg/mL; IC50 ([7]; Leishmania donovani): 18 µg/mL; MBC [18]: 20 µg/mL; IC50 [20]: 15 µg/mL
COc1cc(NC(C)CCCN)c2ncccc2c1 (stereo unspecified) [PRIMAQUINE]	10	–	Non-toxic	< 3.00	inactive	–	–	inactive	–	–	–	–	–	–	–	–	–	–	–	–	IC90 [7]: inactive
COc1cc(NC(C)CCCNC(=O)N[C@H](CCCN)C(=O)NCCCC(C)Nc2cc(OC)cc3ccc(C(C)(C)C)nc23)c2nc(C(C)(C)C)ccc2c1.Cl (stereo partly specified)	2.3	0.3	Non-toxic	4.97	Active	34	Active	Active	10	inactive	inactive	9.97	20	–	inactive	inactive	inactive	1.78	5	inactive	IC50 ([7]; Leishmania donovani): 20 µg/mL; Activity [8]: Active; IC50 [21]: 2.73 µg/mL; MBC [21]: 5 µg/mL; MIC [21]: 5 µg/mL; MBC [18]: 5 µg/mL; MIC [11]: 20 µg/mL; IC50 [20]: > 20 µg/mL
CCCCCOc1c(OC)cc(NC(C)CCCNC(=S)NCCCC(C)Nc2cc(OC)c(OCCCCC)c3c(CC)ccnc23)c2nccc(CC)c12.Cl.Cl (stereo unspecified)	1.7	4.76	Non-toxic	< 3.00	–	–	–	–	15	inactive	–	10	20	20	inactive	inactive	inactive	3.5	5	inactive	IC50 [2]: Not Active; IC90 [7]: inactive; IC50 ([7]; Leishmania donovani): 40 µg/mL; MBC [18]: 10 µg/mL; MIC [11]: 20 µg/mL; IC50 [20]: 10 µg/mL; MIC [20]: 20 µg/mL
COc1cc(NC(C)CCCNC(=O)NC(CCCNC(=N)N)C(=O)NCCCC(C)Nc2cc(OC)cc3cccnc23)c2ncccc2c1 (single isomer, unassigned; 36)	–	–	–	–	–	–	inactive	Active	–	inactive	inactive	–	–	–	inactive	inactive	inactive	–	–	–	–
